Assay results from ChEMBL document CHEMBL5385974, “A novel BODIPY-based theranostic agent for in vivo fluorescence imaging of cerebral Aβ and ameliorating Aβ-associated disorders in Alzheimer's disease transgenic mice” (RSC Med Chem, 2024).
The source made the active and inactive calls. The rule behind the calls is not given here.

Experiments:
[1] = target: T1, Amyloid-beta precursor protein (Homo sapiens, UniProt P05067); test: Binding affinity to Amyloid beta (1 to 42) aggregates (unknown origin) assessed as fluorescent intensities measured after 30 mins by fluorescence spectrometry
T1 sequence (P05067 whole entry): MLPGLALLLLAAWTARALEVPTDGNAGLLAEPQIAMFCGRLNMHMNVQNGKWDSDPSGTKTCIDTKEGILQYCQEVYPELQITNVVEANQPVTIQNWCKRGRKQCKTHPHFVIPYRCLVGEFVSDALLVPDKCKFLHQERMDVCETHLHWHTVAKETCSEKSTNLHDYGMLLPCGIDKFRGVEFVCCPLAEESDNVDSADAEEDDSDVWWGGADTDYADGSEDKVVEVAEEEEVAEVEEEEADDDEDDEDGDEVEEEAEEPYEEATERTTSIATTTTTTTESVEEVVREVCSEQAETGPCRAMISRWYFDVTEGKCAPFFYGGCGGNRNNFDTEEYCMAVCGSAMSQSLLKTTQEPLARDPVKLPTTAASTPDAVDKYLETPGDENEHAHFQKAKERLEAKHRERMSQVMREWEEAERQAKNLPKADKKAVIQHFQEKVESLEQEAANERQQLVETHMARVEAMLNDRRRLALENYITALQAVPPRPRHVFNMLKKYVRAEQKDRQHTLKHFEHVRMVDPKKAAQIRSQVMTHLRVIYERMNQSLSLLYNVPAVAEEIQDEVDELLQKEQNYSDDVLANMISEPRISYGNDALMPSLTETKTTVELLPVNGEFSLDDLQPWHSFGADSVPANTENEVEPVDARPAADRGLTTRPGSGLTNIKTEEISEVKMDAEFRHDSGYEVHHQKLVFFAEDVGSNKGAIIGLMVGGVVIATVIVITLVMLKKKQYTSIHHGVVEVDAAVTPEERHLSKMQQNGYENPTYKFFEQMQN
Summary of the method: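 P14 (320 nM final, in EtOH) incubated 30 min at room temperature with 0, 2, 4, 6 or 8 μM Aβ42 aggregates. Aggregates were made by shaking 50 μM Aβ42 in 10 mM PBS pH 7.4 at 100 rpm, 37 °C, 24 h. Emission spectra recorded at 600–800 nm with excitation at 589 nm.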

[2] = target: T1, Amyloid-beta precursor protein; test: Binding affinity to Amyloid beta (1 to 42) aggregates (unknown origin)
Summary of the method: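 Fluorescence titration in which P14 (0–200 nM, in EtOH) was incubated with 5 μM Aβ42 aggregates for 30 min at room temperature. Read in a quartz cuvette at Ex 589 nm, Em 620 nm. Kd was obtained by nonlinear regression, one-site binding. n = 3; mean ± SD.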

Mus musculus [3] = organism: Mus musculus; test: Anti-alzheimer activity against 12 month old APP/PS1 transgenic mouse model assessed as decrease in amyloid beta plaques in brain hippocampus region treated continuously and measured after 3 months by ThS staining based immunofluorescence assay relative to control; type: functional, organism-based
Summary of the method: (§1)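 APP/PS1 mice dosed orally from 9 months of age for three months with 10 mg kg-1 in PEG400:HS15:0.9% saline = 25:15:60, or with vehicle alone. Wild-type mice were treated in parallel. ThS-stained plaques were counted by confocal imaging of hippocampus and cortex sections at 12 months. n = 3.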

Mus musculus [4] = organism: Mus musculus; test: Antialzheimer activity in 12 month old APP/PS1 transgenic cognitive impairment mouse model assessed as shortening of latencies to reaching platform treated continuously and measured after 3 months by water maze test; type: functional, organism-based
Summary of the method: (§2)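 APP/PS1 mice and wild-type littermates given oral 10 mg kg-1 (PEG400:HS15:0.9% saline = 25:15:60) or vehicle from 9 to 12 months. Tested in an 80 × 50 cm passage water maze with one correct path. Training was 1-min free swims, with guidance to the platform on failure. After 4 trainings, wrong-path errors and latency to the platform were recorded. n = 6-10.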

Mus musculus [5] = test: In vivo binding affinity Amyloid beta deposits in APP/PS1 transgenic mouse assessed as Increase in fluorescence intensity at 2 mg/kg, iv measured after 5 mins by IVIS Spectrum imaging based assay relative to wild type; type: functional, organism-based
Summary of the method: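 APP/PS1 and wild-type mice, 12 months old, heads shaved and anaesthetized with 1.5% isoflurane. Injected intravenously with 2 mg kg-1 in DMSO:Cremophor EL:0.9% saline = 5:10:85. Brain fluorescence was acquired sequentially by IVIS, with circular ROI analysis at 5 min. Ex 570 nm, Em Cy5.5. n = 3.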

Brain = test: In vivo binding affinity Amyloid beta deposits in wild type mouse brain by fluorescence staining assay; type: functional, organism-based
Summary of the method: (§3)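 Frozen brain sections from perfused 12-month male APP/PS1 mice or wild-type mice. Sections were stained with ThS (10 mg mL-1), washed 3 times with 50% ethanol, then incubated with 100 μM compound for 20 min at room temperature. Confocal imaging: compound Ex 638/Em 650–700 nm, ThS Ex 488/Em 500–550 nm. n = 3.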

[6] = target: T1, Amyloid-beta precursor protein; test: Inhibition of amyloid beta 42 (unknown origin) aggregation assessed as fluorescence intensity at 0.1 equivalents measured for 24 hrs by ThT fluorescence assay
Summary of the method: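 Aβ42 monomer (50 μM) incubated 24 h at 37 °C with or without compound. ThT was then added from a 15 mM solution in 50 mM glycine-NaOH, and fluorescence read at Ex 425/Em 490 nm. n = 4; mean ± SD.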

Cortical neurone [7] = test: Neuroprotective effect against Amyloid-beta induced Sprague-Dawley rat primary cortical neurons assessed as cell viability after 9 days of pretreatment with Amyloid-beta followed by incubated with 1 uM compound for 24 hrs by MTT assay; type: functional, cell-based; details: time 9.0 day
Summary of the method: (§4)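 Primary cortical neurons from newborn SD rat pups, cultured in neurobasal/B27 at 37 °C and used at day 9. Cells were exposed for 24 h to Aβ42 (1 μM final) premixed with compound at 0, 0.1, 0.25, 0.5, 1 or 5 μM final. MTT was then added for 4 h, formazan dissolved in DMSO and absorbance read at 490 nm. n = 3; mean ± SD.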

Mus musculus [8] = test: Anti-alzheimer activity against 5 month old 5 x FAD mouse assessed as average radiation efficiency at 30 mg/kg, po treated for 1 month; type: functional; details: time 1 months, 730 h
Summary of the method: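 5×FAD and wild-type mice imaged by IVIS after a single intravenous injection of 2.0 mg kg-1. Imaging was done at 5 months, and again at 6 months after one month of oral treatment (30 mg kg-1) or vehicle. Ex 570 nm, Em 640 nm. Read-out is average radiation efficiency. n = 3 at 5 months, n = 4 at 6 months; mean ± SD.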

Cortical neurone [9] = test: Neuroprotective effect against Amyloid-beta induced Sprague-Dawley rat primary cortical neurons assessed as reversal of Amyloid beta-induced loss of MAP2/DAPI fluorescence signal at 1 uM by immunofluorescence staining based assay; type: functional, cell-based
Summary of the method: (§5)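 Primary rat cortical neurons exposed to Aβ42 with or without compound. Cells were fixed in 4% PFA and blocked with 3% BSA/0.01% Triton X-100 for 1 h. Staining was anti-MAP2 (1:200) overnight at 4 °C, then Alexa Fluor 488 secondary (1:500) for 1 h, with DAPI nuclear counterstain. MAP2 fluorescence was quantified. n = 3.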

Cortical neurone [10] = test: Neuroprotective effect against Amyloid-beta induced Sprague-Dawley rat primary cortical neurons assessed as reversal of Amyloid beta-induced loss of MAP2 fluorescence signal at 1 uM by immunofluorescence staining based assay; type: functional, cell-based; summary of the method: as §5
Cortical neurone [11] = test: Neuroprotective effect against Amyloid-beta induced Sprague-Dawley rat primary cortical neurons assessed as cell viability after 9 days of pretreatment with Amyloid-beta followed by incubated with 5 uM compound for 24 hrs by MTT assay; type: functional, cell-based; details: time 9.0 day; summary of the method: as §4
Cortical neurone [12] = test: Cytotoxicity against Sprague-Dawley rat primary cortical neurons assessed as cell viability at 0.1 to 5 uM measured after 24 hrs by MTT assay; type: toxicity, cell-based; details: dose 0.1-5 µM
Mus musculus [13] = organism: Mus musculus; test: Antialzheimer activity in 12 month old APP/PS1 transgenic cognitive impairment mouse model assessed as reduction in error time in passage water maze treated continuously and measured after 3 months by passage water maze test; type: functional, organism-based; summary of the method: as §2
Mus musculus [14] = organism: Mus musculus; test: Anti-alzheimer activity against transgenic mouse model assessed as decrease in amyloid beta plaques in brain hippocampus region treated continuously and measured after 3 months by ThS staining based immunofluorescence assay relative to control
Cerebral cortex = test: In vivo binding affinity Amyloid beta deposits in APPswe/PSEN1dE9, APP/PS1 double transgenic mouse cerebral cortex assessed as red fluorescent spot; type: functional, organism-based; summary of the method: as §3
[15] = target: T1, Amyloid-beta precursor protein; test: Inhibition of amyloid beta 42 (unknown origin) aggregation assessed as reduction in amyloid fibrils density at 50 uM measured after 24 hrs incubation by transmission electron microscopy (TEM)
Summary of the method: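 Aβ42 (50 μM in water) mixed 1:1 with water or 100 μM compound, then shaken at 100 rpm, 37 °C, 24 h. Samples were adsorbed on carbon-coated copper grids, negatively stained with 7.5% uranium formate and imaged by TEM at 120 kV.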

Mus musculus [16] = organism: Mus musculus; test: Anti-alzheimer activity against 12 month old APP/PS1 transgenic mouse model assessed as decrease in amyloid beta plaques in brain cortex region treated continuously and measured after 3 months by ThS staining based immunofluorescence assay relative to control; type: functional, organism-based; summary of the method: as §1
Hippocampus = test: In vivo binding affinity Amyloid beta deposits in APPswe/PSEN1dE9, APP/PS1 double transgenic mouse hippocampus assessed as red fluorescent spot; type: functional, organism-based; summary of the method: as §3
[17] = Solubility of the compound in water; type: physicochemical; details: buffer

| Kd [1] | Kd [2] | inhibition [6] | inhibition [15] | solubility [17] | Compound | Activity (Mus musculus [3]) | Activity (Mus musculus [4]) | Activity (Mus musculus [5]) | Activity (Brain) | Activity (Cortical neurone [7]) | Activity (Mus musculus [8]) | Activity (Cortical neurone [9]) | Activity (Cortical neurone [10]) | Activity (Cortical neurone [11]) | Activity (Cortical neurone [12]) | Activity (Mus musculus [13]) | Activity (Mus musculus [14]) | Activity (Cerebral cortex) | Activity (Mus musculus [16]) | Activity (Hippocampus) |
| --- | --- | --- | --- | --- | --- | --- | --- | --- | --- | --- | --- | --- | --- | --- | --- | --- | --- | --- | --- | --- |
| 27 nM |  |  |  |  | CC1=CC(C)=[N+]2C1=C(CCCN1CCNc3ccccc31)c1c(C)cc(/C=C/c3ccc(N(C)C)s3)n1[B-]2(F)F |  |  |  |  |  |  |  |  |  |  |  |  |  |  |  |
|  | 55 nM |  |  |  | Cc1cc(/C=C/c2ccc(N(C)C)s2)n2c1C=C1C=CC=[N+]1[B-]2(F)F |  |  |  |  |  |  |  |  |  |  |  |  |  |  |  |
| 78.1 nM |  | Dose-Dependent Effect | Active | Soluble | CC1=CC(C)=[N+]2C1=C(CCCO)c1c(C)cc(/C=C/c3cnc(N(C)C)s3)n1[B-]2(F)F | Active | Active | Active | inactive | Active | 5.2 10^8(p/s/cm^2/sr)/(uW/cm^2) | Active | Active | Active | Non-Toxic | Active | Active | Active | Active | Active |
